Here are results for seven compounds from ChEMBL document CHEMBL1144236, “Synthesis of 1-arylpiperazyl-2-phenylcyclopropanes designed as antidopaminergic agents: cyclopropane-based conformationally restricted analogs of haloperidol” (Bioorg Med Chem, 2008).

One assay concerns the target D(2) dopamine receptor (Homo sapiens, UniProt P14416). Briefly: Displacement of [3H]YM-09151-2 from human dopamine D2S receptor in membrane suspensions by liquid scintillation counter.
Assay [1] in a line: Displacement of [3H]YM-09151-2 from human dopamine D4.2 receptor in membrane suspensions by liquid scintillation counter.
For the next assay, the species on record is Homo sapiens. In words: Selectivity ratio of Ki for human dopamine D2S receptor to Ki for human dopamine D4.2 receptor.
Assay [2] in a line: Displacement of [3H]prazosin from adrenergic alpha1 receptor in ICR mouse brain homogenate. Format: tissue-based. The procedure, abridged: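 Brain tissue was homogenized in 19 vol. of 50 mM Tris–HCl pH 7.5 and centrifuged at 40,000g for 15 min, then the pellet was washed once and resuspended in 24 vol. buffer. Homogenate (about 400 protein) was incubated with [3H]prazosin (0.05–1 nM) for 1 h at 20 °C. Binding was ended by rapid filtration, with filter-bound radioactivity counted by liquid scintillation.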

D(2) dopamine receptor, sequence (P14416 whole entry): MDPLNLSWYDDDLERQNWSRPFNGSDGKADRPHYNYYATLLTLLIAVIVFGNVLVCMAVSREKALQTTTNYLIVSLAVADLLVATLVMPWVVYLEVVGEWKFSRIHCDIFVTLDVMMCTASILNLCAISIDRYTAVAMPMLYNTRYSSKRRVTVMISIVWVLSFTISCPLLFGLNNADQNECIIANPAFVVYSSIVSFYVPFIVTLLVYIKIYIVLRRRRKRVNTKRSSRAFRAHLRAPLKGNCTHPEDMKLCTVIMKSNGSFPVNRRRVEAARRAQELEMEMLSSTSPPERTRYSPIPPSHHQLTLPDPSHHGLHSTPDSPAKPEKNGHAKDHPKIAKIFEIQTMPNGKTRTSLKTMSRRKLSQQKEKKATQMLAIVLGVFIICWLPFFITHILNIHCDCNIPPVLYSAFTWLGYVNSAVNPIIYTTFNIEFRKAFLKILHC

As for `Cc1ccc(N2CCN([C@H](C)[C@H]3C[C@]3(C)c3ccccc3)CC2)c(C)c1`, the Ki at D(2) dopamine receptor is above 10000 nM; in assay [1], 4660 nM; in assay [2], 401 nM. Further, in the assay listed under Homo sapiens, the Ratio Ki was above 2.1.

Turning to `Cc1ccc(N2CCN(C[C@H]3C[C@@H]3c3ccccc3)CC2)c(C)c1`, the figures for the Ki in assay [1] and in assay [2] were 130 nM and 432 nM, respectively.

As to `Cc1ccc(N2CCN(C[C@@H]3C[C@@H]3c3ccccc3)CC2)c(C)c1`, the inhibition constant (Ki) was found to be 2050 nM in assay [1] and 537 nM in assay [2].

Regarding `Cc1ccc(N2CCN(C[C@H]3C[C@H]3c3ccccc3)CC2)c(C)c1`, the inhibition constant (Ki) in assay [1] came to 897 nM; in assay [2], 521 nM.

Consider `Cc1ccc(N2CCN(C[C@H]3C[C@]3(C)c3ccccc3)CC2)c(C)c1`, for which the Ki was above 10000 nM at D(2) dopamine receptor, 236 nM in assay [1] and 906 nM in assay [2]. Further, the Ratio Ki in the assay filed under Homo sapiens is above 42.

Take `Cc1ccc(N2CCN([C@@H](C)[C@H]3C[C@]3(C)c3ccccc3)CC2)c(C)c1`: the Ki is above 10000 nM on D(2) dopamine receptor, 4190 nM in assay [1] and 250 nM in assay [2]. Moreover, the Ratio Ki in the assay listed under Homo sapiens is above 2.4.

As to `O=C(CCCN1CCC(O)(c2ccc(Cl)cc2)CC1)c1ccc(F)cc1` [HALOPERIDOL], affinity in assay [1] was put at a Ki of 9.32 nM.
